The test system of one assay is MDA-MB-231. Put plainly: Cell proliferation assay. In kind it is cell-based, human. In outline: (§1)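 Mycoplasma-negative, STR-authenticated cells were seeded at 4000−6000/well and kept overnight at 37 °C, 5% CO2. Graded test compound concentrations or solvent control were added to triplicate wells. Adherent lines were read by SRB (OD 510 nm) and suspension lines by MTT (OD 570 nm). IC50 was obtained by nonlinear regression. Results are means ± SD (n ≥ 2).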

The subject of a further assay is PC-3. Nature of the assay: Cell proliferation assay. In kind it is cell-based, human. In outline: as §1
A further assay relates to K562. Put plainly: Cell proliferation assay. Particulars: Homo sapiens, K562, read-out: IC50 K562. In kind it is cell-based. In outline: as §1
Another assay relates to K562/ADR. Put plainly: Cell proliferation assay, multidrug-resistant K562/ADR. Particulars: for IC50: Homo sapiens, K562/Adr, read-out: IC50 K562/ADR; for RF (resistance factor): K562/ADR versus K562. In kind it is cell-based. In outline:
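K562/ADR cells were derived from parental K562 by stepwise increases in ADR concentration. Proliferation was measured by the SRB (adherent) or MTT (suspension) method: 4000−6000 cells/well seeded overnight at 37 °C, 5% CO2, graded test compound in triplicate wells. IC50 was obtained by nonlinear regression. The resistance factor compares K562/ADR with parental K562. Results are means ± SD (n ≥ 2).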

Where [1] appears, read: read-out: IC50 MDA-MB-231, breast carcinoma, mean ± SD (n ≥ 2).
The mark [2] stands for this setting: read-out: IC50 PC-3, prostate carcinoma, mean ± SD (n ≥ 2).
Where [3] appears, read: Homo sapiens, MDA-MB-231, read-out: IC50 MDA-MB-231.
[4] abbreviates: Homo sapiens, PC-3, read-out: IC50 PC-3.

The source of these data is article PMC12079591 (ACS Omega, 2025).

Where two headings read alike, the source gives them in different places. A value given as a limit tells only on which side of the number the result lay.

On to “3-(1,2-Dicarba-closo-dodecarboranyl)-7-methoxychromane [Compound 1k]”, for which the IC50 was 35.3 ± 4.78 µM with MDA-MB-231 (setting [1]) and 35.5 ± 0.98 µM in the assay on PC-3 (setting [2]).
Take “3-(1,2-Dicarba-closo-dodecarboranyl)-7-methoxy-2H-chromene [Compound 1j]”: the IC50 came out at 16 ± 0.16 µM in the assay on MDA-MB-231 (setting [1]) and 10.9 ± 3.31 µM in the assay on PC-3 (setting [2]).
Take `COc1cccc2c1C(=O)c1c(O)c3c(c(O)c1C2=O)C[C@@](O)(C(=O)CO)C[C@@H]3O[C@H]1C[C@H](N)[C@H](O)[C@H](C)O1` [adriamycin]: the IC50 in the assay on K562 was found to be 0.0267 ± 0.00082 µM. For the same molecule, in the assay with K562/ADR, the IC50 was 2.84 ± 1.06 µM and the “RF (resistance factor)” value is 106.35.
For the molecule “3-(1,2-Dicarba-closo-dodecarboranyl)chromane-4,7-diol [Compound 1l]”, the IC50 with MDA-MB-231 (setting [1]) is 17.9 ± 6.09 µM; in the assay on PC-3 (setting [2]), 16.6 ± 1.89 µM.
For “3-(1,2-Dicarba-closo-dodecarboranyl)-7-methoxychroman-4-one [Compound 1i]”, in that order: 25.4 ± 7.3 µM and 38 ± 2.79 µM.
For `O=c1c(-c2ccc(O)cc2)coc2cc(O)cc(O)c12` [genistein, reference compound], the IC50 with MDA-MB-231 (setting [3]) was 36.9 ± 2.81 µM; in the assay on PC-3 (setting [4]), 29.5 ± 8.74 µM.
Turning to `CC(=O)O[C@H]1C(=O)[C@@]2(C)[C@H]([C@H](OC(=O)c3ccccc3)[C@]3(O)C[C@H](OC(=O)[C@H](O)[C@@H](NC(=O)c4ccccc4)c4ccccc4)C(C)=C1C3(C)C)[C@]1(OC(C)=O)CO[C@@H]1C[C@@H]2O` [paclitaxel], the IC50 in the assay on K562 is 0.00157 ± 0.0015 µM; in the assay with K562/ADR it was above 10 µM. The “RF (resistance factor)” value in the assay on K562/ADR is listed as above 6000; with K562/ADR (listed as PTX), “over 6000”.
With `COc1ccc(-c2coc3cc(O)ccc3c2=O)cc1` [formononetin, reference compound], the IC50 in the assay on MDA-MB-231 (setting [3]) and in the assay on PC-3 (setting [4]) was above 100 µM each time.
For “3-(1,2-Dicarba-closo-dodecarboranyl)-5-hydroxy-7-methoxy-4H-chromen-4-one [Compound 1f]”, the IC50 with MDA-MB-231 (setting [1]) and in the assay on PC-3 (setting [2]) was above 100 µM in each case.
Take “3-(1,2-Dicarba-closo-dodecarboranyl)-7-methoxychroman-4-ol [Compound 1h]”: the IC50 with MDA-MB-231 (setting [1]) came out at 14.6 ± 1.58 µM; with PC-3 (setting [2]) it was 13.5 ± 1.02 µM.
On to “7-(Benzyloxy)-3-(1,2-dicarba-closo-dodecarboranyl)-4H-chromen-4-one [Compound 1c]”, for which the IC50 came out at 65.3 ± 5.39 µM in the assay on MDA-MB-231 (setting [1]) and 72.4 ± 1.06 µM in the assay with PC-3 (setting [2]).
For “3-(1,2-Dicarba-closo-dodecarboranyl)-4H-chromen-4-one [Compound 1a]”, in that order: 75.2 ± 20.8 µM and 66.6 ± 8.79 µM.
Consider “3-(1,2-Dicarba-closo-dodecarboranyl)-5,7-dimethoxy-4H-chromen-4-one [Compound 1e]”, for which the IC50 in the assay with MDA-MB-231 (setting [1]) is 55.8 ± 6.71 µM; in the assay with PC-3 (setting [2]), 53.1 ± 0.73 µM.
As to “3-(1,2-Dicarba-closo-dodecarboranyl)-7-methoxy-4H-chromen-4-one [Compound 1b]”, the IC50 amounted to 47.5 ± 7.39 µM in the assay with MDA-MB-231 (setting [1]) and 54.7 ± 6.26 µM in the assay on PC-3 (setting [2]).
As for `CCC1=C[C@@H]2CN(C1)Cc1c([nH]c3ccccc13)[C@@](C(=O)OC)(c1cc3c(cc1OC)N(C)[C@H]1[C@@](O)(C(=O)OC)[C@H](OC(C)=O)[C@]4(CC)C=CCN5CC[C@]31[C@@H]54)C2` [vinorelbine], the results for the IC50 in the assay with K562 and in the assay with K562/ADR were 0.00157 ± 0.00112 µM and 0.326 ± 0.0425 µM, respectively. Moreover, in the assay with K562/ADR, the “RF (resistance factor)” value is recorded as 230.86.
